Measurements as given in ChEMBL document CHEMBL4028909, “Discovery of an Orally Bioavailable Benzofuran Analogue That Serves as a β-Amyloid Aggregation Inhibitor for the Potential Treatment of Alzheimer's Disease” (J Med Chem, 2018).
Active and inactive are the calls of the source. The rule behind the calls is not given here.

Key:
[1] = AUC in po dosed ICR mouse; type: ADME, organism-based; conditions: in vivo
[2] = Terminal half life in mouse at 3 mg/kg, po; type: ADME, organism-based; conditions: in vivo, read-out: beta t1/2 (converted)
How it was run: (§1)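 Mouse pharmacokinetics: single i.v. dose of 3 mg/kg, or oral doses of 3, 10 and 30 mg/kg. Plasma concentration–time curves gave T1/2 (terminal, hr), Tmax (hr), Cmax, AUC and bioavailability (%).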

[3] = AUC in po dosed monkey; type: ADME, organism-based, Macaca mulatta; conditions: rhesus monkey, in vivo
Mus musculus [4] = assay: Reversal of cognitive deficit in amyloid beta (1 to 42)-treated Alzheimer's disease ICR mouse model assessed as increase in spatial memory function by measuring spontaneous alternation at 1 mg/kg, po administered for 3 consecutive days by Y maze test relative to control; type: functional
How it was run: (§2)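 Acute AD model: preformed Aβ aggregates injected directly into the brains of normal mice to induce acute neurotoxicity. Compound given orally for three consecutive days, then the Y-maze was run. Read-out is percentage of spontaneous alternation, compared against normal and vehicle-treated mice.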

[5] = Half life in po ICR mouse; type: ADME, organism-based; conditions: in vivo
Canis familiaris = assay: Volume of distribution at steady state in po dosed dog; type: ADME, organism-based, Canis lupus familiaris; conditions: in vivo
[6] = target: Amyloid-beta precursor protein (Homo sapiens) (UniProt P05067); assay: Induction of HFIP-pretreated amyloid beta (1 to 42) (unknown origin) disaggregation after 1 hr by transmission electron microscopic method
[7] = AUC (infinity) in mouse at 3 mg/kg, po; type: ADME, organism-based; set-up: dose 3 mg/kg, time infinity, route oral; conditions: in vivo
How it was run: (§3)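 Mice received a single dose of 3 mg/kg i.v. or 3, 10 or 30 mg/kg orally. Plasma concentration-time profiles were analysed for AUC from zero to infinity and to the last measured time (hr*ng/mL), Cmax (ng/mL, C0 after i.v.), Tmax and terminal half-life (hr), and oral bioavailability (%).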

[8] = target: Amyloid-beta precursor protein (Homo sapiens) (UniProt P05067); assay: Induction of HFIP-pretreated amyloid beta (1 to 42) (unknown origin) disaggregation after 48 hrs by silver staining-based SDS-PAGE analysis
How it was run: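 Aβ aggregates were incubated with compound for 48 h, with congo red as positive control. Size distribution (monomer, dimer, trimer, high-molecular-weight species) was analysed by SDS-PAGE with silver staining at the start and at the end of incubation.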

[9] = Cmax in po dosed monkey; type: ADME, organism-based, Macaca mulatta; set-up: route oral; conditions: rhesus monkey, in vivo
Mus musculus [10] = assay: Reversal of cognitive deficit in amyloid beta (1 to 42)-treated Alzheimer's disease ICR mouse model assessed as increase in spatial memory function by measuring spontaneous alternation at 10 mg/kg, po administered for 3 consecutive days by Y maze test relative to control; type: functional; how it was run: as §2
Mus musculus [11] = assay: Volume of distribution at steady state in po ICR mouse; type: ADME, organism-based; conditions: in vivo
Mus musculus [12] = assay: AUC (infinity) in mouse at 3 mg/kg, iv; type: ADME, organism-based; set-up: dose 3 mg/kg, route intravenous, time infinity; conditions: in vivo; how it was run: as §3
[13] = Tmax in mouse at 3 mg/kg, po; type: ADME, organism-based; conditions: in vivo; how it was run: as §1
[14] = AUClast in mouse at 3 mg/kg, po; type: ADME, organism-based; set-up: dose 3 mg/kg, time 0 - last, route oral; conditions: in vivo; how it was run: as §3
[15] = Half life in po dosed rat; type: ADME, organism-based; conditions: in vivo
[16] = Terminal half life in mouse at 30 mg/kg, po; type: ADME, organism-based; conditions: in vivo, read-out: beta t1/2 (converted); how it was run: as §1
[17] = Cmax in po dosed dog; type: ADME, organism-based, Canis lupus familiaris; set-up: route oral; conditions: in vivo
[18] = Cmax in mouse at 3 mg/kg, po; type: ADME, organism-based; set-up: dose 3 mg/kg, route oral; conditions: in vivo; how it was run: as §3
Mus musculus [19] = assay: Antiamyloidogenic activity in po dosed double APP/PS1 transgenic Alzheimer's disease mouse model assessed as decrease in amyloid beta (1 to 40) levels in brain administered as qd for 8 weeks by sandwich ELISA; type: functional, organism-based
How it was run: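 APP/PS1 mice, 29 weeks old, were dosed orally once daily for eight weeks at 30 or 100 mg/kg, with a vehicle group. Brain tissue was homogenized and amyloid fibrils were solubilized to monomers. Aβ1-40 and Aβ1-42 were then quantified by immunoassay with antibodies specific to monomeric Aβ.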

[20] = Ratio of AUC in ICR mouse brain to AUC in ICR mouse plasma at 10 mg/kg, po measured at 0.333 hrs; type: ADME, organism-based; conditions: read-out: Ratio AUC
How it was run: (§4)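 ICR mice (n=3) given a single oral dose of 10 mg/kg. Brain and plasma were sampled over nine hours, at 0.333, 1, 3, 6 and 9 h. Kp was calculated as AUC_brain/AUC_plasma.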

[21] = Ratio of AUC in ICR mouse brain to AUC in ICR mouse plasma at 10 mg/kg, po measured at 1 hr; type: ADME, organism-based; conditions: read-out: Ratio AUC; how it was run: as §4
[22] = AUClast in mouse at 10 mg/kg, po; type: ADME, organism-based; set-up: dose 10 mg/kg, route oral, time 0 - last; conditions: in vivo; how it was run: as §3
Cytochrome P450 3A4 = Cytochrome P450 3A4 (Homo sapiens, UniProt P08684); assay: Inhibition of CYP3A4 in human liver microsomes preincubated for 5 mins followed by addition of NADPH generating system measured after 20 mins by LC-MS/MS analysis; type: ADME
How it was run: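 Inhibition of each CYP isozyme (1A2, 2A6, 2C8, 2C9, 2C19, 2D6, 3A4) was measured in human liver microsomes. IC50 values were reported in μM.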

Rhesus monkey = assay: Volume of distribution at steady state in po dosed monkey; type: ADME, organism-based, Macaca mulatta; conditions: in vivo

Chain of Amyloid-beta precursor protein (Homo sapiens) (P05067 whole entry): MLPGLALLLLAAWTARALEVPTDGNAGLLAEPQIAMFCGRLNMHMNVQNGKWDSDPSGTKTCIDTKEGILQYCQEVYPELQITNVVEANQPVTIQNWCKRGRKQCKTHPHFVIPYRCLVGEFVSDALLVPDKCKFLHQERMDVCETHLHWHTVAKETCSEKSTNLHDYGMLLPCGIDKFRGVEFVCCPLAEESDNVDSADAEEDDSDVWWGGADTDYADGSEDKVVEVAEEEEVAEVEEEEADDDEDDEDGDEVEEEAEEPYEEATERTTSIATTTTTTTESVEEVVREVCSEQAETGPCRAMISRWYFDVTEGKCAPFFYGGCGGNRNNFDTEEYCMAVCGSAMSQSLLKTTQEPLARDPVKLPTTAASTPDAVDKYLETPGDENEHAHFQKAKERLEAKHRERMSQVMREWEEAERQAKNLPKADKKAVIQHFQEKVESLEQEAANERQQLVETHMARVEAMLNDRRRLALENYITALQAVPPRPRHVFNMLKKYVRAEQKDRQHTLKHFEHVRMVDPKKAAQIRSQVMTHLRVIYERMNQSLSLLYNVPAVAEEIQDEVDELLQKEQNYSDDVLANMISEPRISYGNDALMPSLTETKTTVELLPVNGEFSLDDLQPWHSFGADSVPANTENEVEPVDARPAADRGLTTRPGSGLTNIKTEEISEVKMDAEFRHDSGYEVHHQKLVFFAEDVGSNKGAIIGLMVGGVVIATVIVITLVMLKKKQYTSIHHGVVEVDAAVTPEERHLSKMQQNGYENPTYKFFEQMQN
Chain of Cytochrome P450 3A4 (P08684 whole entry): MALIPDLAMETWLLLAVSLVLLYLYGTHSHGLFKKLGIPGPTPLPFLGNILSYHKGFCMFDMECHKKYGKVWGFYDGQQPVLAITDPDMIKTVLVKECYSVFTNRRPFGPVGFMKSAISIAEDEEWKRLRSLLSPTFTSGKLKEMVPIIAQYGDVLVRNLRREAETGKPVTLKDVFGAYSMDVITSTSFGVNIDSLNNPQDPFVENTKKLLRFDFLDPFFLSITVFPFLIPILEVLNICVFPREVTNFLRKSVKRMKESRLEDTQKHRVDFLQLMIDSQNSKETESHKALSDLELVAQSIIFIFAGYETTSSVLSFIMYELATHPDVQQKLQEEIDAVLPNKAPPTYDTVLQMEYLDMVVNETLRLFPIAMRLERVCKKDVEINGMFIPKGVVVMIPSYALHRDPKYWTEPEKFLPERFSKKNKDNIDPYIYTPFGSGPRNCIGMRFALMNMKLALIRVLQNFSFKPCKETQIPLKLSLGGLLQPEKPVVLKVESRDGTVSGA

- AUC [1]: 13200 ng·h/mL
- half-life [2]: 2 h
- AUC [3]: 13700 ng·h/mL
- half-life [5]: 5.87 h
- Vdss (Canis familiaris): 2.7 L/kg
- Activity [6]: Active
- AUC(0-inf) [7]: 283 ng·h/mL
- Activity [8]: Active
- Cmax [9]: 969 ng/mL
- Vdss (Mus musculus [11]): 2.5 L/kg
- AUC (Mus musculus [12]): 1325.1 ng·h/mL
- Tmax [13]: 0.7 h
- AUC(0-t) [14]: 246 ng·h/mL
- half-life [15]: 3.8 h
- half-life [16]: 3.3 h
- Cmax [17]: 1610 ng/mL
- Cmax [18]: 102 ng/mL
- Kp at 0.333 h [20]: 1.2
- Kp at 1 h [21]: 1.5
- AUC(0-t) [22]: 2240 ng·h/mL
- IC50 (Cytochrome P450 3A4): > 50 µM
- Vdss (Rhesus monkey): 3.8 L/kg
SMILES: COCCCc1ccc2oc(-c3ccc(OC)c(OC)c3)cc2c1
- Activity (Mus musculus [4]): 71.22%
- Activity (Mus musculus [10]): 73.07%
- Activity (Mus musculus [19]): Dose-dependent effect
